Source: ChEMBL document CHEMBL1770134, “Synthesis and in vitro activity of novel 1,2,4-triazolo[4,3-a]pyrimidine oxazolidinone antibacterial agents” (Bioorg Med Chem Lett, 2011)
Converted amounts (≈) assume the structure as drawn.

Legend:
[1] = tested on: Escherichia coli; test: Antibacterial activity against Escherichia coli ATCC 25922; format: functional
[2] = tested on: Staphylococcus aureus; test: Antibacterial activity against Staphylococcus aureus ATCC 25923; format: functional
[3] = tested on: Staphylococcus epidermidis; test: Antibacterial activity Staphylococcus epidermidis ATCC 12228; format: functional
[4] = tested on: Staphylococcus aureus; test: Antibacterial activity against methicillin-resistant Staphylococcus aureus ATCC 43300; format: functional
In short: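 MIC determined following CLSI guideline M07-A8 (2009) for dilution susceptibility testing of aerobically growing bacteria.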

[5] = tested on: Enterococcus faecalis; test: Antibacterial activity against Enterococcus faecalis ATCC 29212; format: functional
[6] = tested on: Staphylococcus epidermidis; test: Ratio of MIC for Linezolid to compound for Staphylococcus epidermidis ATCC 12228; format: functional
[7] = biological target: CYP3A4 (Homo sapiens, UniProt P08684); test: Inhibition of CYP3A4 at 10 uM; format: ADME
Chain of CYP3A4 (P08684 whole entry, canonical isoform): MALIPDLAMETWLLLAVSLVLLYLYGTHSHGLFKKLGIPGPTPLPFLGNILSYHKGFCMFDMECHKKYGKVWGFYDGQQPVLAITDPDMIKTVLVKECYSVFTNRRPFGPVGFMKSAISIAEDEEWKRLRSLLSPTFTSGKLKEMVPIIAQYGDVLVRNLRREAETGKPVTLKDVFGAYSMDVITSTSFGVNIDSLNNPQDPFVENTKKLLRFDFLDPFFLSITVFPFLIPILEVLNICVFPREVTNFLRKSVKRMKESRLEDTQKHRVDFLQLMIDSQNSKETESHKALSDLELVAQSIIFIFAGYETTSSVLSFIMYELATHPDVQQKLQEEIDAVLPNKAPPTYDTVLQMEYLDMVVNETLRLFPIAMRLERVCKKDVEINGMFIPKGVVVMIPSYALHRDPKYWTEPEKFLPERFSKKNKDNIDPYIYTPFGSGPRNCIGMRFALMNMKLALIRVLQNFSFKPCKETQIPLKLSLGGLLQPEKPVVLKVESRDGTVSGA
In short: (§1)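 Recombinant CYP isoforms each incubated with its own fluorogenic substrate, which is turned into a fluorescent product; fluorescence read on a plate reader. Inhibition taken as concentration-dependent reduction of that fluorescence, with standard inhibitors, buffers and stop reagents from a commercial kit.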

[8] = biological target: CYP2C9 (Homo sapiens, UniProt P11712); test: Inhibition of CYP2C9 at 10 uM; format: ADME; in short: as §1
Chain of CYP2C9 (P11712 whole entry): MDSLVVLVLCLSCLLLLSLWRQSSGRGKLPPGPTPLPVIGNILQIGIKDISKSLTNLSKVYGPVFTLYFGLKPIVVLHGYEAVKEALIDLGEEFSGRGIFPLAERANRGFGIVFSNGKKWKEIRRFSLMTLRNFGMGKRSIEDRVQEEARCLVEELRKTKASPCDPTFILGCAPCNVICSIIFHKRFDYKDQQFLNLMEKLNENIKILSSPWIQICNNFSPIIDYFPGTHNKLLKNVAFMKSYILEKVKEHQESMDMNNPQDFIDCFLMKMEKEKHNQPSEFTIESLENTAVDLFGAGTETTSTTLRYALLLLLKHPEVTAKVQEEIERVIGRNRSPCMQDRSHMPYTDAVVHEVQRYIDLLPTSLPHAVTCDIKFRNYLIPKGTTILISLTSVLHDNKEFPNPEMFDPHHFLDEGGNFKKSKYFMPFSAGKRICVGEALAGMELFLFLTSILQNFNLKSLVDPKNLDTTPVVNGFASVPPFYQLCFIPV

[9] = biological target: CYP2D6 (Homo sapiens, UniProt P10635); test: Inhibition of CYP2D6 at 10 uM; format: ADME; in short: as §1
Chain of CYP2D6 (P10635 whole entry): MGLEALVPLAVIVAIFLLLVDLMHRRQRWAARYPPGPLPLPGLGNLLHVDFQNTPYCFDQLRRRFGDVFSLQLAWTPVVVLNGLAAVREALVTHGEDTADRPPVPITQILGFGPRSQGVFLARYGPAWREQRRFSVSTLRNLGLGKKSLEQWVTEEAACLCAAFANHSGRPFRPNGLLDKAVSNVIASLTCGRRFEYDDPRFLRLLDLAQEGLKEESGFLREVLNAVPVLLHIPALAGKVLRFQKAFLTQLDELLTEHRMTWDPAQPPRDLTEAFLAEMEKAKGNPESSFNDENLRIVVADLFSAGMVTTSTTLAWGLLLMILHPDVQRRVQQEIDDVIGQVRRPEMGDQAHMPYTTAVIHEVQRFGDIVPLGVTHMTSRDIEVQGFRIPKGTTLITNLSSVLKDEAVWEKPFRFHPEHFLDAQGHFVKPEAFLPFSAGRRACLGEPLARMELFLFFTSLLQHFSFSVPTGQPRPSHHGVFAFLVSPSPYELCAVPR

[10] = biological target: T1, CYP1A2 (Homo sapiens, UniProt P05177); test: Inhibition of CYP1A2 at 10 uM; format: ADME; in short: as §1
T1 sequence (P05177 whole entry): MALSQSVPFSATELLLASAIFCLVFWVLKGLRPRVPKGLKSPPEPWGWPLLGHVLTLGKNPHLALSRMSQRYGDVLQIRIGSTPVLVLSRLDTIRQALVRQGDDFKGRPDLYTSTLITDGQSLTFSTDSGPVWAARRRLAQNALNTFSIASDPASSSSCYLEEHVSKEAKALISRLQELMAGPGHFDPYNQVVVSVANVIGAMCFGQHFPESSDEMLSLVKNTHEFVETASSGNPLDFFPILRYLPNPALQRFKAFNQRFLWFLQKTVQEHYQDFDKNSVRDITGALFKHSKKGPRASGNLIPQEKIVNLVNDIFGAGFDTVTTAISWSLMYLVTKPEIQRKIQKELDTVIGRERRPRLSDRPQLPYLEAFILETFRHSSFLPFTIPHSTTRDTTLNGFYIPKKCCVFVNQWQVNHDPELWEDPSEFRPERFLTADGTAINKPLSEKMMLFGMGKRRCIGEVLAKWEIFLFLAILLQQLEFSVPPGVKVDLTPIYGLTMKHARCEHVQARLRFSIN

[11] = tested on: Enterococcus faecalis; test: Ratio of MIC for Linezolid to compound for Enterococcus faecalis ATCC 29212; format: functional
[12] = tested on: Liver; test: Metabolic stability in human liver microsomes assessed per gram of liver; format: ADME, Microsome
[13] = tested on: Staphylococcus aureus; test: Ratio of MIC for Linezolid to compound for Staphylococcus aureus ATCC 25923; format: functional
[14] = biological target: CYP2C19 (Homo sapiens, UniProt P33261); test: Inhibition of CYP2C19 at 10 uM; format: ADME; in short: as §1
Chain of CYP2C19 (P33261 whole entry): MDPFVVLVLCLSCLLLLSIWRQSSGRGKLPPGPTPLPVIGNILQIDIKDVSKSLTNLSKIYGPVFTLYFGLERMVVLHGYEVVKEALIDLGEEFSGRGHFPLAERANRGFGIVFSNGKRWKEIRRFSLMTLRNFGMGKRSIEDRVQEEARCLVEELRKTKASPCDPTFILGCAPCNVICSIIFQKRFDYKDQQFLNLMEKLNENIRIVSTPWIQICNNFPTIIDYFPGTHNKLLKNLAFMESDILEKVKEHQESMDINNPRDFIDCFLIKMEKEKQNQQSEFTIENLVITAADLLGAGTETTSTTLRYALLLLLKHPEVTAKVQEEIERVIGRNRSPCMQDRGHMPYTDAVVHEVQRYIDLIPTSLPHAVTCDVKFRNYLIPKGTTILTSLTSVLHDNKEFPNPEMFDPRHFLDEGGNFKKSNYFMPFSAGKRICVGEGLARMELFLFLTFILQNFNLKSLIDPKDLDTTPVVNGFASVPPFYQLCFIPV

SMILES | MIC [1] [µg/mL] | MIC [2] [µg/mL] | MIC [3] [µg/mL] | MIC [4] [µg/mL] | MIC [5] [µg/mL] | Ratio [6] | inhibition at 10 µM [7] [%] | inhibition at 10 µM [8] [%] | inhibition at 10 µM [9] [%] | inhibition at 10 µM [10] [%] | Ratio [11] | Stability [12] [mL/min/g] | Ratio [13] | inhibition at 10 µM [14] [%]
CC(C)NC(=S)NC[C@H]1CN(c2ccc(-c3nnc4ncccn34)cc2)C(=O)O1 | > 16 | 16 (≈ 38.9 µM) | 16 (≈ 38.9 µM) | 16 (≈ 38.9 µM) | > 16 |  |  |  |  |  |  |  |  | 
O=C(NC[C@H]1CN(c2ccc(-c3nnc4ncccn34)cc2)C(=O)O1)c1ccccc1 | > 16 | > 16 | > 16 | > 16 | > 16 |  |  |  |  |  |  |  |  | 
O=C(NC[C@H]1CN(c2ccc(-c3nnc4ncccn34)cc2)C(=O)O1)Oc1ccccc1 | > 16 | > 16 | > 16 | > 16 | > 16 |  |  |  |  |  |  |  |  | 
CCC(=S)NC[C@H]1CN(c2ccc(-c3nnc4ncccn34)cc2)C(=O)O1 | > 16 | 4 (≈ 10.5 µM) | 2 (≈ 5.23 µM) | 2 (≈ 5.23 µM) | 4 (≈ 10.5 µM) |  |  |  |  |  |  |  |  | 
O=C(NC[C@H]1CN(c2ccc(-c3nnc4ncccn34)cc2)C(=O)O1)C(Cl)Cl | > 16 | 4 (≈ 9.5 µM) | 4 (≈ 9.5 µM) | 8 (≈ 19 µM) | 8 (≈ 19 µM) |  |  |  |  |  |  |  |  | 
CC(C)NC(=O)NC[C@H]1CN(c2ccc(-c3nnc4ncccn34)cc2)C(=O)O1 | > 16 | > 16 | > 16 | > 16 | > 16 |  |  |  |  |  |  |  |  | 
CCC(=O)NC[C@H]1CN(c2ccc(-c3nnc4ncccn34)cc2)C(=O)O1 | > 16 | 16 (≈ 43.7 µM) | 16 (≈ 43.7 µM) | 16 (≈ 43.7 µM) | 16 (≈ 43.7 µM) |  |  |  |  |  |  |  |  | 
CCOC(=O)NC[C@H]1CN(c2ccc(-c3nnc4ncccn34)cc2)C(=O)O1 | > 16 | 16 (≈ 41.8 µM) | > 16 | 16 (≈ 41.8 µM) | > 16 |  |  |  |  |  |  |  |  | 
CC(=S)NC[C@H]1CN(c2ccc(-c3nnc4ncccn34)cc2)C(=O)O1 | > 16 | 1 (≈ 2.71 µM) | 0.5 (≈ 1.36 µM) | 0.5 (≈ 1.36 µM) | 1 (≈ 2.71 µM) | 2 | 28 | 15 | 13 | 0 | 2 | 0.3 | 2 | 30
COC(=O)NC[C@H]1CN(c2ccc(-c3nnc4ncccn34)cc2)C(=O)O1 | > 16 | 16 (≈ 43.4 µM) | 16 (≈ 43.4 µM) | 16 (≈ 43.4 µM) | > 16 |  |  |  |  |  |  |  |  | 
O=C(NC[C@H]1CN(c2ccc(-c3nnc4ncccn34)cc2)C(=O)O1)C1CC1 | > 16 | 16 (≈ 42.3 µM) | 8 (≈ 21.1 µM) | 8 (≈ 21.1 µM) | 16 (≈ 42.3 µM) |  |  |  |  |  |  |  |  | 
CCCCNC(=O)NC[C@H]1CN(c2ccc(-c3nnc4ncccn34)cc2)C(=O)O1 | > 16 | > 16 | > 16 | > 16 | > 16 |  |  |  |  |  |  |  |  | 
O=C(CCl)NC[C@H]1CN(c2ccc(-c3nnc4ncccn34)cc2)C(=O)O1 | > 16 | 4 (≈ 10.3 µM) | 4 (≈ 10.3 µM) | 4 (≈ 10.3 µM) | 16 (≈ 41.4 µM) |  |  |  |  |  |  |  |  | 
CCCCC(=O)NC[C@H]1CN(c2ccc(-c3nnc4ncccn34)cc2)C(=O)O1 | > 16 | > 16 | 16 (≈ 40.6 µM) | 16 (≈ 40.6 µM) | > 16 |  |  |  |  |  |  |  |  | 
CC(=O)NC[C@H]1CN(c2ccc(-c3nnc4ncccn34)cc2)C(=O)O1 | > 16 | 16 (≈ 45.4 µM) | 8 (≈ 22.7 µM) | 16 (≈ 45.4 µM) | 16 (≈ 45.4 µM) |  |  |  |  |  |  |  |  | 
CCCCNC(=S)NC[C@H]1CN(c2ccc(-c3nnc4ncccn34)cc2)C(=O)O1 | > 16 | 16 (≈ 37.6 µM) | 8 (≈ 18.8 µM) | 8 (≈ 18.8 µM) | 16 (≈ 37.6 µM) |  |  |  |  |  |  |  |  | 
O=C(NC[C@H]1CN(c2ccc(-c3nnc4ncccn34)cc2)C(=O)O1)C1CCC1 | > 16 | > 16 | 16 (≈ 40.8 µM) | 16 (≈ 40.8 µM) | > 16 |  |  |  |  |  |  |  |  | 
CC(C)(C)NC(=O)NC[C@H]1CN(c2ccc(-c3nnc4ncccn34)cc2)C(=O)O1 | > 16 | > 16 | > 16 | > 16 | > 16 |  |  |  |  |  |  |  |  | 
COCCNC(=S)NC[C@H]1CN(c2ccc(-c3nnc4ncccn34)cc2)C(=O)O1 | > 16 | > 16 | 8 (≈ 18.7 µM) | 16 (≈ 37.4 µM) | > 16 |  |  |  |  |  |  |  |  | 
CC(C)CC(=O)NC[C@H]1CN(c2ccc(-c3nnc4ncccn34)cc2)C(=O)O1 | > 16 | > 16 | 16 (≈ 40.6 µM) | 16 (≈ 40.6 µM) | > 16 |  |  |  |  |  |  |  |  | 
CC(=O)NC[C@H]1CN(c2ccc(N3CCOCC3)c(F)c2)C(=O)O1 [LINEZOLID] | > 16 |  | 1 (≈ 2.96 µM) |  |  |  |  |  |  |  |  |  |  | 
CC(C)C(=O)NC[C@H]1CN(c2ccc(-c3nnc4ncccn34)cc2)C(=O)O1 | > 16 | > 16 | > 16 | 16 (≈ 42.1 µM) | > 16 |  |  |  |  |  |  |  |  | 
CCCC(=O)NC[C@H]1CN(c2ccc(-c3nnc4ncccn34)cc2)C(=O)O1 | > 16 | > 16 | 16 (≈ 42.1 µM) | 16 (≈ 42.1 µM) | > 16 |  |  |  |  |  |  |  |  | 
